Data reported in ChEMBL document CHEMBL1125242, “Synthesis and anticonvulsant activity of 1-acyl-2-pyrrolidinone derivatives” (J Med Chem, 1991).

What was measured:
[1] = Degradation rate constant in the buffer solution(pH 7.4) was studied as a measure of the stability of the compound.; type: physicochemical
Method in brief: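 A 0.1 M acetonitrile stock is added to preheated pH 7.4 phosphate buffer (0.1 M total, ionic strength 0.3 with NaCl) to 1 mM at 37 ± 0.2 °C. Aliquots are sampled over time. Pseudo-first-order fit gives the apparent rate constant in h⁻¹.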

Mus musculus [2] = species: Mus musculus; assay: Degradation rate constant in biological media of mouse brain homogenates.; type: ADME, organism-based
Method in brief: (§1)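 Tissues come from male ddY mice (20–30 g) and male Wistar rats (200–250 g). Liver and brain are homogenized at 0–5 °C to 40% in pH 7.4 isotonic phosphate buffer and spun at 2500g for 15 min; the supernatant is used. Plasma is also used. A 0.1 M acetonitrile stock gives 1 mM final. Incubation at 37 ± 0.2 °C; apparent rate constant in h⁻¹.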

Mus musculus [3] = species: Mus musculus; assay: Survival ratio was calculated for determination of dose dependency.; type: functional
Method in brief: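 In male ddY mice (20–30 g), compound was given i.p. at varied doses as a suspension in pH 7.4 isotonic phosphate buffer with 1% CMC-Na, 15 min before s.c. picrotoxin 5 mg/kg. Dosing volume was 0.1 mL/10 g. Over 2 h of observation, the fraction of mice surviving was recorded at each dose to define dose dependency.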

Mus musculus [4] = species: Mus musculus; assay: Degradation rate constant in biological media of mouse liver homogenates.; type: ADME, organism-based; method in brief: as §1
Mus musculus [5] = assay: Sleeping time in mice after administration in mice induced by sodium pentobarbital; type: functional
Method in brief: (§2)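 Male ddY mice (20–30 g) are dosed i.p. at 50 mg/kg as a suspension in pH 7.4 isotonic phosphate buffer with 1% CMC-Na (0.1 mL/10 g), 30 min before i.p. sodium pentobarbital (45 mg/kg). Loss of righting reflex and sleeping time are recorded per mouse. Mean ± SEM; Student's t test versus control.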

Rattus norvegicus [6] = species: Rattus norvegicus; assay: Degradation rate constant in biological media of rat liver homogenates.; type: ADME, organism-based; method in brief: as §1
Rattus norvegicus [7] = species: Rattus norvegicus; assay: Degradation rate constant in biological media of rat plasma homogenates.; type: ADME, organism-based; method in brief: as §1
Mus musculus [8] = species: Mus musculus; assay: Compounds were evaluated for the effect on electroconvulsive-shock-induced disruption (ECS) of the memory of passive avoidance response (antiamnesic activity) in mice and expressed as latency.; type: functional
Method in brief: (§3)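 Male ddY mice (20–25 g) are dosed i.p. at 200 mg/kg as a suspension in pH 7.4 isotonic phosphate buffer with 1% CMC-Na (0.1 mL/10 g), 60 min before training. A two-compartment step-through box is used: lighted compartment, darkened compartment with grid floor, 30 V foot shock. Memory is disrupted by electroconvulsive shock. Mean ± SEM; Student's t test versus the ECS group.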

Mus musculus [9] = species: Mus musculus; assay: Latency to the protection against lethality by picrotoxin was measured and evaluated as a percent of the control in mice.; type: functional; parameters: concentration or dose not given beside the values
Method in brief: (§4)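 Male ddY mice (20–30 g) were given compound i.p. at 200 mg/kg as a suspension in pH 7.4 isotonic phosphate buffer with 1% CMC-Na, 15 min before s.c. picrotoxin 5 mg/kg. Dosing volume was 0.1 mL/10 g, and controls received vehicle. Latency to generalized clonic seizure and survival time were each expressed as % of control.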

Mus musculus [10] = species: Mus musculus; assay: Latency to the onset of generalized clonic epileptic seizures by picrotoxin was measured and evaluated as a percent of the control in mice.; type: functional; parameters: concentration or dose not given beside the values; method in brief: as §4
[11] = Solubility in pH 5.0 phosphate buffer (0.1 M) at 37 degrees Centigrade; Miscible; type: physicochemical
Rattus norvegicus [12] = species: Rattus norvegicus; assay: Degradation rate constant in biological media of rat brain homogenates.; type: ADME, organism-based; method in brief: as §1
Mus musculus [13] = species: Mus musculus; assay: Compounds were evaluated for the effect on electroconvulsive-shock-induced disruption (ECS) of the memory of passive avoidance response (antiamnesic activity) in mice and expressed as learning time.; type: functional; method in brief: as §3
[14] = Apparent partition coefficient between 1-octanol and pH 5.0 phosphate buffer (0.1 M) at 37 degrees Centigrade.; type: physicochemical; conditions: 1-octanol/phosphate buffer, read-out: LogD5.0
Method in brief: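 Final drug concentration 2 mM. The value is reported as the log of the apparent partition coefficient.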

Mus musculus [15] = assay: Onset for sleeping time after administration in mice induced by sodium pentobarbital; type: functional; method in brief: as §2
Mus musculus [16] = species: Mus musculus; assay: Compounds were evaluated for the effect on electroconvulsive-shock-induced disruption (ECS) of the memory of passive avoidance response (anti-amnesic activity) in mice and expressed as latency.; type: functional; method in brief: as §3

| SMILES | Degradation rate constant [1] | Degradation rate constant (Mus musculus [2]) | Survival ratio (Mus musculus [3]) | Degradation rate constant (Mus musculus [4]) | Sleeping time (Mus musculus [5]) | Degradation rate constant (Rattus norvegicus [6]) | Degradation rate constant (Rattus norvegicus [7]) | Latency (Mus musculus [8]) | Survival time (Mus musculus [9]) | Latency to clonic seizure onset (% of control) (Mus musculus [10]) | Saq [11] | Degradation rate constant (Rattus norvegicus [12]) | Learning time (Mus musculus [13]) | logD [14] | Onset for sleep (Mus musculus [15]) | Latency (Mus musculus [16]) | Onset for sleep, min (Mus musculus [15]) |
| --- | --- | --- | --- | --- | --- | --- | --- | --- | --- | --- | --- | --- | --- | --- | --- | --- | --- |
| CC(=O)N1CCCC1=O | 0.015 h⁻¹ | 0.01 h⁻¹ | 0 | 0.221 h⁻¹ | 38.2 min | 0.097 h⁻¹ | 0.028 h⁻¹ | 101.7 s | 144% | 97% | Miscible | 0.014 h⁻¹ | 15.3 s | -0.05 | 6.9 min |  |  |
| CCCCCCC(=O)N1CCCC1=O | 0.012 h⁻¹ | 0.086 h⁻¹ | 0 | 11.9 h⁻¹ | 61.8 min | 14.6 h⁻¹ | 0.056 h⁻¹ |  | 116% | 124% |  | 0.075 h⁻¹ | 20.4 s | 3.04 | 7.9 min | 240.6 s |  |
| CCCCC(=O)N1CCCC1=O |  |  | 0 |  |  |  |  |  | 107% | 78% |  |  |  |  |  |  |  |
| CCCC(=O)N1CCCC1=O | 0.006 h⁻¹ | 0.016 h⁻¹ | 0 | 1.35 h⁻¹ | 92 min | 3.11 h⁻¹ | 0.054 h⁻¹ |  | 142% | 92% |  | 0.016 h⁻¹ |  | 1.18 | 7.2 min |  |  |
| CCCCCCCCCC(=O)N1CCCC1=O | 0.008 h⁻¹ | 0.326 h⁻¹ | 50 | 2.53 h⁻¹ |  | 2.87 h⁻¹ | 0.025 h⁻¹ |  | 364% | 302% |  | 0.381 h⁻¹ |  | 4.33 |  |  |  |
| CCC(=O)N1CCCC1=O |  |  | 0 |  |  |  |  |  | 112% | 104% |  |  |  |  |  |  |  |
| O=C(O)CCC(=O)N1CCCC1=O |  |  | 0 |  |  |  |  |  | 93% | 113% |  |  |  |  |  |  |  |
| O=C1CCCN1C(=O)c1ccccc1 |  |  | 0 |  |  |  |  |  | 93% | 114% |  |  |  |  |  |  |  |
| CCCCCCCCCCCC(=O)NCCCC(=O)O |  |  | 60 |  |  |  |  |  | 388% | 493% |  |  |  |  |  |  |  |
| CC(C)(C)C(=O)N1CCCC1=O |  |  | 0 |  |  |  |  |  | 120% | 101% |  |  |  |  |  |  |  |
| O=C1CCCN1C(=O)Cc1ccccc1 |  |  | 33 |  |  |  |  |  | 281% | 106% |  |  |  |  |  |  |  |
| CCCCCCCCCCCC(=O)N1CCCC1=O | 0.007 h⁻¹ | 0.155 h⁻¹ | 80 | 0.789 h⁻¹ | 47.4 min | 1.23 h⁻¹ | 0.016 h⁻¹ | 278.8 s | 494% | 129% |  | 0.233 h⁻¹ | 19.4 s | 5.05 | 9.6 min |  |  |
| O=C1CCCN1 [2-PYRROLIDONE] | < 0.0001 h⁻¹ | 0.002 h⁻¹ | 0 | 0.034 h⁻¹ | 24.8 min | 0.03 h⁻¹ | 0.018 h⁻¹ |  | 102% | 107% | Miscible | 0.016 h⁻¹ |  |  | 10.2 min |  |  |
| CCC1(C)CC(=O)NC1=O (stereo unspecified) [ETHOSUXIMIDE] |  |  | 100 |  |  |  |  |  | 577% | 792% |  |  |  |  |  |  |  |
| NCCCC(=O)O [GAMMA-AMINOBUTYRIC ACID] |  |  |  |  | 25.7 min |  |  |  | 112% | 115% |  |  |  | -3.33 | 10.1 min |  |  |
| CCCC(CCC)C(=O)O [VALPROIC ACID] |  |  | 63 |  | 36.4 min |  |  |  | 472% | 171% |  |  |  |  |  |  | 10 |
